Compound activity as filed in PubChem BioAssay.
The list is not random: actives were taken first. Their share in the collection is about 1%.
ERp5 inh = inhibitors of ERp5-driven insulin aggregation, primary screen, biochemical, turbidity, absorbance 650 nm, single point; Protein disulfide-isomerase A6 (Homo sapiens), Q15084; 90 min; inhibition, % at 9.99 µM; hit rate 0.05% among 350,000; AID 651711, 2012;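 active = mean replicate inhibition above about 25%, with every replicate also reaching it, limit read from the data, passing the limit was not always enough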
IMP-1 inh-1 = IMP-1 metallo-beta-lactamase inhibitors, primary screen, biochemical, epi-absorbance readout, Pseudomonas aeruginosa enzyme; hit rate 0.45% among 290,000; AID 1556, 2009; inhibition, % at 5.6 µM; purified IMP-1, nitrocefin hydrolysis, epi-absorbance fluorescence; metallo-beta-lactamase IMP-1 (Pseudomonas aeruginosa);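 active = inhibition above the mean plus 3 SD of all compounds in the same screening run, cut at about 4.5% in these data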;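 note: 0% = IMP-1 with DMSO and 100% = DMSO wells lacking enzyme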
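System – purified recombinant IMP-1 beta-lactamase · Input – IMP-1 dispensed at 0.2 nM · Timing – 15 min preincubation plus 25 min reaction at 25 °C · Signal – Epi-absorbance fluorescence, 480 nm excitation, 530 nm emission · Measure – percent IMP-1 inhibition derived from blank-referenced optical density · Controls – Enzyme-plus-DMSO low control, enzyme-free DMSO high control · Replication – singlicate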
PglD DTNB = C. jejuni PglD acetyltransferase inhibitors, primary screen, biochemical, DTNB colorimetric, single point; AID 602405, 2012; hit rate 0.098% among 360,000; UDP-N-acetylbacillosamine N-acetyltransferase PglD (Campylobacter jejuni); inhibition, % at 12.5 µM; purified PglD enzyme, DTNB colorimetric CoA detection; in the data active = inhibition above about 16%, passing the limit was not always enough
PDI inh = inhibitors of human PDI, primary screen, biochemical, turbidity, single point, plate reader. hit rate 0.052% among 350,000. inhibition, % at 10 µM. PDI insulin aggregation turbidity, A650, 90 min. AID 588391, 2011. Protein disulfide-isomerase (Homo sapiens), P07237;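 active = mean inhibition across replicates of 30% or more, whatever share of single replicates reach that level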
Target sequence (P07237 whole entry, looked up): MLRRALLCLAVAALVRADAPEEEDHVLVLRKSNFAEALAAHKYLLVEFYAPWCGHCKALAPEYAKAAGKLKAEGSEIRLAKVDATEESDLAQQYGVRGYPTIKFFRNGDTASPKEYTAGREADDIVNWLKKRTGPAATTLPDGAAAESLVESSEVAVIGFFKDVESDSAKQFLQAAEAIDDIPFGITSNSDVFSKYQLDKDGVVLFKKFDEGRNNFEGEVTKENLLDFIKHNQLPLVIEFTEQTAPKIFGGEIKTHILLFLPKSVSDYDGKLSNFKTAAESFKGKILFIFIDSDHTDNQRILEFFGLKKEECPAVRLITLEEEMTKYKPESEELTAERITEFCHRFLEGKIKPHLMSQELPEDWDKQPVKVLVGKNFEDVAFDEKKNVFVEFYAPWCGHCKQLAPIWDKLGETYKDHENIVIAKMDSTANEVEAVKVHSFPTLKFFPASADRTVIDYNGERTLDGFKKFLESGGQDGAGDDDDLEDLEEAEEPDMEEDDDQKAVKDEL
PvdQ acylase = P. aeruginosa PvdQ acylase inhibitors, primary screen, biochemical, fluorescence, plate reader and imaging, single point; purified PvdQ acylase; inhibition, % at 10 µM; hit rate 0.063% among 340,000; AID 488965, 2010; in the data active = inhibition above about 30%, passing the limit was not always enough;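 note: 0% = vehicle neutral wells and 100% = reference inhibitor wells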
VIM-2 inhibitor = VIM-2 metallo-beta-lactamase inhibitors, primary screen, biochemical, epi-absorbance readout, Pseudomonas aeruginosa enzyme; inhibition, % at 5.6 µM; hit rate 0.89% among 290,000; purified VIM-2, nitrocefin hydrolysis, epi-absorbance fluorescence;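 active = inhibition above the mean of all tested compounds plus 3 SD, cutoff set per screening run, cut at about 7.5% in these data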;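 note: red hydrolysis product quenches plate fluorescence so inhibitors raise well fluorescence; 0% = enzyme with DMSO and 100% = DMSO without enzyme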
IMP-1 inh-2 = IMP-1 metallo-beta-lactamase inhibitors, confirmation, selectivity assay for selective VIM-2 inhibitor project, biochemical, epi-absorbance readout, triplicate; 1,300 tested, under 10 active; inhibition, % at 5.6 µM; purified IMP-1, nitrocefin hydrolysis, epi-absorbance fluorescence; shares compounds with VIM-2 inhibitor; call rule not given here;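 note: 0% = enzyme with vehicle and 100% = vehicle without enzyme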
VIM-2 FRET inh = VIM-2 inhibitors in FRET format, confirmation, artefact control for selective VIM-2 inhibitor project, biochemical, epi-absorbance artifact exclusion. shares compounds with VIM-2 inhibitor. purified VIM-2, CCF2 FRET substrate hydrolysis. inhibition, % at 5.6 µM. hit rate 23% among 1,300;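 active = inhibition above the mean of all tested compounds plus 3 SD, cut at about 19% in these data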;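 note: 0% = VIM-2 plus DMSO and 100% = no enzyme wells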
TEM-1 inh = TEM-1 serine beta-lactamase inhibitors, counter-screen for VIM-2 inhibitor project, biochemical, epi-absorbance, HTS; Purified TEM-1, nitrocefin hydrolysis, epi-absorbance fluorescence; inhibition, % at 5.6 µM; hit rate 3% among 1,300; shares compounds with VIM-2 inhibitor; AID 1866, 2009;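 active = inhibition above that campaign's mean inhibition plus 3 SD, cut at about 0.46% in these data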;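 note: 0% = TEM-1 with DMSO and 100% = TEM-1 with 100 µM potassium clavulanate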
VIM-2 confirm 2 = VIM-2 metallo-beta-lactamase inhibitors, confirmation, biochemical, epi-absorbance, hits shared with IMP-1 screen; hit rate 96% among 1,300; shares compounds with VIM-2 inhibitor; inhibition, % at 5.6 µM; purified VIM-2, nitrocefin hydrolysis;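 active = inhibition of the VIM-2 beta-lactamase enzyme above about 11% from the earlier first-round screen, limit read from the data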;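 note: 0% = VIM-2 with DMSO and 100% = buffer wells without enzyme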
An asterisk follows results filed as active.

CCOc1ccccc1NC(=O)CCS(=O)(=O)c1ccc(OC)cc1 was read as ERp5 inh -3, IMP-1 inh-1 0, PDI inh 19, PvdQ acylase -8 and VIM-2 inhibitor 3.
Screening CCCc1n[nH]c(=S)n1Cc1ccco1 returned ERp5 inh 5, IMP-1 inh-1 -5, PglD DTNB 1, PDI inh 4, PvdQ acylase 5, VIM-2 inhibitor 17*, IMP-1 inh-2 -2, VIM-2 FRET inh 40*, TEM-1 inh -5 and VIM-2 confirm 2 25*.
For CCn1c(=O)c2cc(C(=O)Nc3ccc(OC)cc3OC)sc2c2ccccc21 the results were ERp5 inh 5, IMP-1 inh-1 -1, PDI inh 3, PvdQ acylase -4 and VIM-2 inhibitor 0.
Cc1oc2c(C)c3oc(=O)c(CCC(=O)NCCCn4ccnc4)c(C)c3cc2c1C was read as ERp5 inh -2, IMP-1 inh-1 1, PglD DTNB 1, PvdQ acylase -18, VIM-2 inhibitor 24*, IMP-1 inh-2 -2, VIM-2 FRET inh -10, TEM-1 inh -8 and VIM-2 confirm 2 30*.
`CCN1C(=O)CC(NCc2ccc3c(c2)OCO3)C1=O` (stereo unspecified) gave IMP-1 inh-1 -2, PvdQ acylase -5 and VIM-2 inhibitor 0.
For CCOC(=O)c1c(C)n(C)c2ccc(OCC(O)CN3CCN(C)CC3)cc12 (stereo unspecified) the results were ERp5 inh 2, IMP-1 inh-1 3, PglD DTNB -7, PDI inh 0, PvdQ acylase -13, VIM-2 inhibitor 69*, IMP-1 inh-2 -3, VIM-2 FRET inh 4, TEM-1 inh -6 and VIM-2 confirm 2 75*.
COc1cc(-c2noc(C)c2C#Cc2nccn2C)cc(OC)c1OC was read as ERp5 inh 1, IMP-1 inh-1 -2, PglD DTNB -3, PDI inh -4, PvdQ acylase 1, VIM-2 inhibitor 30*, IMP-1 inh-2 -2, VIM-2 FRET inh -15, TEM-1 inh -1 and VIM-2 confirm 2 46*.
Screening CCC(C)NC(=O)c1cc2c(=O)n3cccc(C)c3nc2s1 (stereo unspecified) returned ERp5 inh 0, IMP-1 inh-1 -3, PglD DTNB -5, PDI inh -14, PvdQ acylase -25, VIM-2 inhibitor 20*, IMP-1 inh-2 -3, VIM-2 FRET inh -6, TEM-1 inh -3 and VIM-2 confirm 2 27*.
Screening CCOC(=O)c1cnc2c(C(F)(F)F)cccc2c1N1CCN(C)CC1 returned ERp5 inh -2, IMP-1 inh-1 -2, PDI inh -3, PvdQ acylase 12 and VIM-2 inhibitor 5.
For COc1cccc(/C=C2\SC(=S)N(C(C(=O)O)c3ccccc3)C2=O)c1OC (stereo unspecified) the results were ERp5 inh -2, IMP-1 inh-1 1, PglD DTNB 2, PDI inh -2, PvdQ acylase -2, VIM-2 inhibitor 32*, IMP-1 inh-2 -2, VIM-2 FRET inh 26*, TEM-1 inh -6 and VIM-2 confirm 2 18*.
CCc1cc2c(CN3CCN(CC)CC3)cc(=O)oc2cc1O was read as IMP-1 inh-1 0, PglD DTNB 2, PDI inh 18, PvdQ acylase -2, VIM-2 inhibitor 21*, IMP-1 inh-2 -4, VIM-2 FRET inh -22, TEM-1 inh -6 and VIM-2 confirm 2 25*.
COc1ccc([N+](=O)[O-])cc1NC(=O)CCN1CCN(C)CC1 was read as ERp5 inh -1, IMP-1 inh-1 1, PDI inh 0, PvdQ acylase -12 and VIM-2 inhibitor -1.
`COC(=O)c1c(NC(=O)c2ccccc2OC)sc(C(=O)N2CCOCC2)c1C` gave ERp5 inh 5, IMP-1 inh-1 -2, PglD DTNB -7, PDI inh 2, PvdQ acylase -5, VIM-2 inhibitor 14*, IMP-1 inh-2 -3, VIM-2 FRET inh 2, TEM-1 inh -7 and VIM-2 confirm 2 20*.
For CN(C)C(=O)c1cn(-c2ccccc2)c(=O)c2ccccc12 the results were ERp5 inh -1, IMP-1 inh-1 1, PglD DTNB -3, PDI inh -5, PvdQ acylase 10 and VIM-2 inhibitor -1.
Screening Cc1c(Cl)cccc1-c1ccc(/C=N/n2cnnc2)o1 returned IMP-1 inh-1 0, PglD DTNB 2, PDI inh -2, PvdQ acylase 5, VIM-2 inhibitor 32*, IMP-1 inh-2 -4, VIM-2 FRET inh -5, TEM-1 inh -7 and VIM-2 confirm 2 53*.
O=C(O)Cn1c2c(c3ccccc31)CSc1ccc(Cl)cc1-2 was read as ERp5 inh 0, IMP-1 inh-1 2, PglD DTNB 13, PDI inh -3, PvdQ acylase -14, VIM-2 inhibitor 15*, IMP-1 inh-2 0, VIM-2 FRET inh 12, TEM-1 inh -4 and VIM-2 confirm 2 20*.
Screening CCN1CCN(C(=O)Cn2nc(C)c3sc4ccccc4c3c2=O)CC1 returned ERp5 inh 1, IMP-1 inh-1 -1, PglD DTNB -1, PDI inh -11, PvdQ acylase 0 and VIM-2 inhibitor 9.3*.
Screening C[C@@H]1CCCCO[C@@H](CN(C)C(=O)Nc2ccc(F)cc2)[C@H](C)CN([C@H](C)CO)C(=O)c2cc(NC(=O)CCC(F)(F)F)ccc2O1 returned ERp5 inh 4 and PglD DTNB 11.
Cc1cc(C)c2c(n1)sc1c(N3CCN(C)CC3)ncnc12 was read as ERp5 inh 1, IMP-1 inh-1 -1, PDI inh -6, PvdQ acylase -2, VIM-2 inhibitor 13*, IMP-1 inh-2 -2, VIM-2 FRET inh 0, TEM-1 inh -4 and VIM-2 confirm 2 21*.
`CO[C@@H]1CN(C)C(=O)c2ccc(NC(C)=O)cc2OC[C@@H](C)N(Cc2cccnc2)C[C@H]1C` gave ERp5 inh 6.
